Screens from PubChem.
HIV Env fusion: inhibitors of HIV Env-mediated cell fusion | HeLa-JRFL Env/CEM21 cell fusion, luciferase | inhibition, % at 12.3 µM | 360,000 tested, 1.1% active;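 active = mean replicate inhibition score of at least 50 and every replicate individually at or above 50; inconclusive = only one of the two criteria met; inactive = mean below 50 and not all replicates reaching 50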;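 also: 0% = plate neutral controls and 100% = maraviroc near 300 nM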
miR122 inh: inhibitors of miR-122 in Huh7 cells | Huh7 miR-122 Renilla luciferase sensor, 48 h; neutral wells = 0, positive control = 100 | activation (reporter increase), % at 12.5 µM | 340,000 tested, 0.3% active;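 active = mean replicate activation score at least 90 and every replicate individually at or above 90; inconclusive = only one of the two criteria met; inactive = neither criterion met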;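 also: higher luciferase means less miR-122 activity so hits act as miR-122 inhibitors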
Rtt109 Vps75: inhibitors of Candida albicans Rtt109/Vps75 histone acetyltransferase. Q5AAJ8. purified Rtt109/Vps75, ThioGlo CoA-SH fluorescence, 4 h. inhibition, % at 34.9 µM. 330,000 tested, 0.16% active;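 active = inhibition of at least 50% in every replicate; inconclusive = best replicate reaches 50% inhibition but some replicates fall short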
Target sequence (Q5AAJ8 whole entry, looked up): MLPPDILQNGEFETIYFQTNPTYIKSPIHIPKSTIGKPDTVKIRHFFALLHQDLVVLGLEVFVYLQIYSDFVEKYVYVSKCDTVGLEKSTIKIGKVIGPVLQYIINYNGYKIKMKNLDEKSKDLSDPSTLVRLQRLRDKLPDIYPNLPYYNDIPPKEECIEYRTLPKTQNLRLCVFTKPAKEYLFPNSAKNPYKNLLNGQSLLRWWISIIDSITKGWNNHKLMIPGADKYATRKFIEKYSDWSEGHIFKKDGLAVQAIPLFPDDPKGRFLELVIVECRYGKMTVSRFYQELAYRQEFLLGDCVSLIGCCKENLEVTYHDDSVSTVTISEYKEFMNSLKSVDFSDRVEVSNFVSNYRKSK
dFosB act: activators of mouse delta FosB homodimer; P13346; purified delta FosB, TAMRA-CDK5 oligo fluorescence polarization; percent of positive-control signal above neutral wells; activation, % at 25 µM; 340,000 tested, 0.99% active;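 active = mean activation above about 17%, with every replicate also reaching it, limit read from the data, passing the limit was not always enough; inconclusive = only one of the two conditions met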
Target sequence (P13346 whole entry, looked up): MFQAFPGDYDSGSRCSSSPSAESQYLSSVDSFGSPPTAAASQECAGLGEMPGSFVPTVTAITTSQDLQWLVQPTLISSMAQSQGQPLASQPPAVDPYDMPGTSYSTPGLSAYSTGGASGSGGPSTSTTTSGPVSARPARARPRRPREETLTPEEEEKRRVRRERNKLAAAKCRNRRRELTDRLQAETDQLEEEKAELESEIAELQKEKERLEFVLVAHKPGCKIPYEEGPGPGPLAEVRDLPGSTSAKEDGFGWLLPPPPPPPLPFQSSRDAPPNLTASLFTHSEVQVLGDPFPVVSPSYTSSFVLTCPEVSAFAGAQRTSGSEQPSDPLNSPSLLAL
INS-1E GSIS act: primary screen for activators of insulin secretion dependent on glucose, INS-1E cells, GLuc reporter luminescence | INS-1E GLuc reporter insulin secretion, 2-3 h | activation, % at 16.6 µM | 370,000 tested, 0.61% active | AID 743287;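 active = lowest replicate activation of at least 40%, so every replicate reaches that level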;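 also: 0% = median of neutral control wells and 100% = median of IBMX positive control wells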
Cneo AK release: causes C. neoformans cell lysis; adenylate kinase release luminescence, 4 h; normalised: neutral wells 0, clomiphene wells 100; lysis activity, % at 15 µM; 360,000 tested, 0.2% active; AID 651654;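 active = mean lysis activity across replicates of at least 80%, whatever share of replicates individually reach that level; inactive = mean lysis activity below 80%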
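Signal: Adenylate kinase release luminescence | Assay system: Log-phase Cryptococcus neoformans yeast cells | Input: Cells at 5 × 10^6 per mL | Buffer or medium: Fresh YPD growth medium | Compound: Single dose | Schedule: Static 4 h at 37 °C with compound, 1 h detection | Controls: Clomiphene | Read-out: Luminescence rise reflecting yeast cell lysis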
Starred values were filed as active, the others as inactive; u = inconclusive; x = no result given; [ ] = remark or other dose. An excerpt weighted towards active compounds, which were near 2.4% of everything screened.

SMILES	HIV Env fusion	miR122 inh	Rtt109 Vps75	dFosB act	INS-1E GSIS act	Cneo AK release
CC(C)[C@H]1CC=CC[C@@H](C)Oc2ccccc2C(=O)N(C)[C@H](C)C(=O)N1 (mixture of isomers)	x	x	x	x	-5.5	x
Cc1ccc2nc(N3CCN(C(=O)CCCC(=O)O)CC3)nc(-c3ccccc3)c2c1	4.9	x	-6.0	-3.0	57.3*	-1.3
Cc1ccc2[nH]c3c(N4CCc5ccccc5C4)ncnc3c2c1	81.3*	3.0	11.4	6.2	x	-5.5
COc1ccc2c3c(n(C)c2c1)[C@H](CO)NCC31CCN(CC2CC2)CC1	-9.4[16.7 µM]	x	x	x	14.1	x
CC(C)(C)N(Cc1ccccc1)C(=O)c1cccs1	-13.1	-0.4	1.5	-6.3	x	2.1
CN(C)CCCN(C(=O)c1ccc(Br)s1)c1nc2cc3c(cc2s1)OCCO3	-13.5	4.4	18.7	23.8*	-20.9	5.2
C=CCn1c(SCC(=O)N2CCN(C(=O)OCC)CC2)nc2c([nH]c3ccccc32)c1=O	16.9	8.3	x	x	43.2*	-0.1
O=C(Nc1nc(-c2cc3ccccc3o2)cs1)c1ccc(S(=O)(=O)N2CCCC2)cc1	56.7*	-51.7	-16.6	3.9	-1.7	-0.6
CCCCCn1ccc(=O)c2c(C(F)(F)F)nccc21	50.8*	-3.6	-9.7	2.0	x	-2.0
CCN(CC)CCNc1ccc(CO)c2oc3cc(Cl)ccc3c(=O)c12	-5.7	0.2	x	x	x	0.6
COC(=O)N1[C@H](C)C=C[C@]1(Cc1ccccc1)C(=O)NCCCNc1ncc(C(F)(F)F)cc1Cl	103.3*	-0.1	-10.4	-3.6	x	0.4
CCC(=O)Nc1ccc2c(c1)OC[C@H](C)N(C(=O)c1ccc(F)cc1)C[C@@H](C)[C@@H](OC)CN(C)C2=O	-18.7[16.7 µM]	x	x	x	-3.1	92.0*
Cc1ccc(S(=O)(=O)N2CC3(O)CN(C(=O)OC(C)C)N(C(=O)OC(C)C)CC3(OC(=O)NCC3CCCCC3)C2)cc1 (configuration not stated)	72.5*	-13.0	x	x	-20.4	9.1
CCCC(=O)Nc1ccc2c(c1)OC[C@@H](C)N(C(=O)c1ccncc1)C[C@@H](C)[C@H](OC)CN(C)C2=O	6.2[16.7 µM]	12.2[16.7 µM]	x	x	-4.5	-1.9
CC(=O)c1sc(NC(=O)C2(F)C(F)(F)C(F)(F)C(F)(F)C(F)(F)C2(F)F)nc1C	x	-15.0	34.5	-17.3	-22.8	136.5*
O=C(c1ccccc1)N1CC(=O)N2[C@H](C1)[C@@H](c1ccc(C#CCC3CCCC3)cc1)[C@@H]2CO	x	x	x	x	-5.0	x
CCOc1ccccc1NC(=O)Cn1cnc2c(cnn2-c2ccc(C)c(C)c2)c1=O	x	-0.7	-35.7	-3.2	6.3	2.5
O=C(Nc1nc2cc3c(cc2s1)OCCO3)C1=COCCO1	64.0*	-1.4	9.6	-3.0	-3.7	-20.5
O=C(N/N=C/c1ccc2c(c1)OCO2)c1ccc(Cl)cc1Cl	-12.8	28.8	5.8	-4.3	57.5*	1.0
CN(C)CCN(C(=O)c1ccc2ccccc2c1)c1nc2cc3c(cc2s1)OCO3	-9.2	-4.6	x	x	-33.4	0.1
Cc1cc(F)ccc1C(O)c1ncc(-c2ccccc2F)[nH]1 (configuration not stated)	-25.3	111.6*	x	x	-18.6	-1.6
COc1cccc(S(=O)(=O)N[C@H]2CC[C@H](CCn3cc(-c4ccc(F)cc4)nn3)O[C@@H]2CO)c1	19.1[16.7 µM]	x	x	x	-19.3	-2.2
O=C(C1CC1)N1CC2(C1)[C@H](c1ccccc1)[C@H](CO)N2C(=O)CC1CC1	x	x	x	x	23.8	x
CO[C@@H](CN(C)C(=O)C1CC1)[C@H](C)CN(C(=O)Nc1ccc(C(F)(F)F)cc1)[C@@H](C)CO	3.5[16.7 µM]	x	x	x	-20.8	-0.7
CN(C)CCCN(C(=O)c1cc(Cl)sc1Cl)c1nc2cc3c(cc2s1)OCO3	-3.2	x	6.8	12.4	-41.0	34.6
SMILES	HIV Env fusion	miR122 inh	Rtt109 Vps75	dFosB act	INS-1E GSIS act	Cneo AK release
CCOC(=O)N(C)c1c(CC)nc2c(OCc3ccc(C(F)(F)F)cc3)cccn12	25.7	8.7	x	x	8.6	5.5
C[C@H](CO)N1C[C@H](C)[C@H](CN(C)Cc2ccccc2)OCCCC[C@H](C)Oc2ccc(NC(=O)Nc3ccc4c(c3)OCO4)cc2C1=O	57.8*[16.7 µM]	4.3[16.7 µM]	x	x	-28.3	1.3
C[C@@H]1CN([C@@H](C)CO)S(=O)(=O)c2ccc(-c3ccncc3)cc2O[C@H]1CN(C)C(=O)CN(C)C	-3.3[16.7 µM]	-3.5[16.7 µM]	x	x	12.8	-1.1
O=C(Cn1ncc2c3ccccc3n(Cc3cccc(Cl)c3)c2c1=O)NCc1ccccn1	-3.7	3.6	-3.9	-11.3	26.6	13.9
C[C@H]1CN([C@@H](C)CO)C(=O)Cc2cc(NC(=O)CCCCCC(=O)Nc3ccccc3N)ccc2O[C@H]1CN(C)C(=O)Nc1ccccc1	0.4[16.7 µM]	39.7[16.7 µM]	x	x	3.9	93.6*
S=C(NCCCc1ccccc1)Nc1ccccc1	-11.9	8.2	-4.6	-10.4	-25.2	104.2*
COc1ccc(Nc2ncnc3ccccc23)c(OC)c1	-6.0	-2.7	-8.9	0.2	x	-3.1
O=C(Cn1c(C(F)(F)F)nc2ccccc21)c1ccc(Cl)cc1	64.4*	0.8	-3.2	-3.3	x	1.9
O=C(c1ccc2c(c1)OCO2)N1CCCCN2[C@H](CO)[C@@H](c3ccc(-c4ccccc4)cc3)[C@@H]2C1	x	33.2[16.7 µM]	x	x	-6.4	1.2
CCc1ccc(C(O)c2ncc(-c3ccccc3F)[nH]2)cc1 (configuration not stated)	-1.5	x	x	x	-30.7	2.6
CC(=O)Nc1ccc2c(c1)CC(=O)N(C)C[C@@H](C)[C@H](CN(C)C(=O)NC(C)C)O2	x	x	x	x	5.5	x
CCC(=O)N1CCC2(CC1)CN(Cc1cc(F)ccc1F)[C@H](CO)c1[nH]c3cc(OC)ccc3c12	x	x	x	x	-4.9	x
COc1cc(/C=C/c2sc3ccccc3[n+]2CCCS(=O)(=O)[O-])ccc1O	-9.9	x	19.7	241.3*	-8.7	x
Clc1ccc(C2[C@H]3CN(Cc4ccc(-c5ccccc5)cc4)[C@H](c4ccccc4)C34CC2(c2ccccc2)C4)cn1 (some centres not stated)	-54.6	x	x	x	x	x
CC(C)(C)c1nc2ccc(Cl)cn2c1CC1CCCCC1	1.7	0.3	x	x	52.7*	2.2
CC(C)(C)OC(=O)N1CCc2onc(-c3ccc([N+](=O)[O-])cc3)c2C1=O	9.2	1.5	x	x	6.5	-2.9
C[C@@H]1CCCCO[C@H](CN(C)Cc2ccccc2)[C@H](C)CN([C@@H](C)CO)C(=O)c2cc(NC(=O)C3CCCCC3)ccc2O1	-9.1[16.7 µM]	5.5[16.7 µM]	x	x	-19.0	0.3
CCOC(=O)C1=C(C)N(C[C@@H]2CC[C@@H](Cc3ccc(-c4ccccc4)cc3)O2)C(=O)NC1c1ccc(C(F)(F)F)cc1 (some centres not stated)	67.1*	x	-2.6	-2.2	15.3	1.8
Cn1c(NCCCN2CCOCC2)nc2c1c(=O)n(Cc1ccc(Cl)cc1Cl)c(=O)n2C	62.7*	-7.6	-4.2	-1.0	x	0.3
CCCC#Cc1ccc2c(c1)O[C@H](CN(C)S(=O)(=O)c1cccc(OC)c1)[C@@H](C)CN([C@@H](C)CO)S2(=O)=O	-12.4[16.7 µM]	31.4[16.7 µM]	x	x	-18.1	x
Cc1cc(S(=O)(=O)N(Cc2ccccc2F)C2CC2)ccc1-n1cnnn1	7.7	143.2*	11.1	-17.2	-14.3	0.2
